Converted amounts (≈) assume the structure as drawn. The source made the active and inactive calls. No cut-off for these calls is given here.
Tests used:
Escherichia coli = assay: Antimicrobial activity against Escherichia coli ATCC 11775 incubated for 24 hrs by microtiter broth dilution method; format: functional, organism-based
How it was run: (§1)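 Two-fold serial dilutions of compounds in DMSO were added to Mueller Hinton broth in 96-well microtiter plates (final 0.64% DMSO). Wells were inoculated with overnight bacterial culture at 5 × 10⁵ cfu/mL and incubated at 37 °C for 24 h. The MIC was the lowest concentration with no visible growth.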

Staphylococcus aureus [1] = assay: Antimicrobial activity against methicillin-sensitive Staphylococcus aureus CCARM 0204 incubated for 24 hrs by microtiter broth dilution method; format: functional; conditions: CCARM 0204, 24 h
How it was run: (§2)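 Two-fold serial dilutions of compound in DMSO were made in Mueller Hinton broth in 96-well microtiter plates, with 0.64% DMSO final. Each well was inoculated with an overnight bacterial culture at 5 × 10⁵ cfu/mL and incubated at 37 °C for 24 h. MIC was the lowest concentration showing no visible growth.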

[2] = test system: Staphylococcus epidermidis; assay: Antimicrobial activity against Staphylococcus epidermidis ATCC 12228 incubated for 24 hrs by microtiter broth dilution method; format: functional; conditions: ATCC 12228, 24 h; how it was run: as §1
Bacillus subtilis = assay: Antimicrobial activity against Bacillus subtilis ATCC 6633 incubated for 24 hrs by microtiter broth dilution method; format: functional; conditions: ATCC 6633, 24 h; how it was run: as §1
Staphylococcus aureus [3] = assay: Antimicrobial activity against methicillin-sensitive Staphylococcus aureus CCARM 0027 incubated for 24 hrs by microtiter broth dilution method; format: functional; conditions: CCARM 0027, 24 h; how it was run: as §2
Staphylococcus aureus [4] = assay: Antimicrobial activity against Staphylococcus aureus ATCC 6538 incubated for 24 hrs by microtiter broth dilution method; format: functional; conditions: ATCC 6538, 24 h; how it was run: as §1
Staphylococcus aureus [5] = assay: Antimicrobial activity against methicillin-sensitive Staphylococcus aureus CCARM 0205 incubated for 24 hrs by microtiter broth dilution method; format: functional; conditions: CCARM 0205, 24 h; how it was run: as §2
Staphylococcus aureus [6] = assay: Antimicrobial activity against methicillin-resistant Staphylococcus aureus CCARM 3090 incubated for 24 hrs by microtiter broth dilution method; format: functional; conditions: CCARM 3090, 24 h; how it was run: as §2
Klebsiella pneumoniae = assay: Antimicrobial activity against Klebsiella pneumoniae ATCC 4352 incubated for 24 hrs by microtiter broth dilution method; format: functional, organism-based; how it was run: as §1
Staphylococcus aureus [7] = assay: Antimicrobial activity against methicillin-resistant Staphylococcus aureus CCARM 3635 incubated for 24 hrs by microtiter broth dilution method; format: functional; conditions: CCARM 3635, 24 h; how it was run: as §2
Staphylococcus aureus [8] = assay: Antimicrobial activity against methicillin-sensitive Staphylococcus aureus CCARM 3640 incubated for 24 hrs by microtiter broth dilution method; format: functional; conditions: CCARM 3640, 24 h; how it was run: as §2
Salmonella typhimurium = assay: Antimicrobial activity against Salmonella typhimurium ATCC 14028 incubated for 24 hrs by microtiter broth dilution method; format: functional, organism-based; conditions: Salmonella enterica subsp. enterica serovar Typhimurium; how it was run: as §1
Staphylococcus aureus [9] = assay: Antimicrobial activity against methicillin-resistant Staphylococcus aureus CCARM 3089 incubated for 24 hrs by microtiter broth dilution method; format: functional; conditions: CCARM 3089, 24 h; how it was run: as §2
Staphylococcus aureus [10] = assay: Antimicrobial activity against methicillin-resistant Staphylococcus aureus CCARM 3634 incubated for 24 hrs by microtiter broth dilution method; format: functional; conditions: CCARM 3634, 24 h; how it was run: as §2
Kocuria rhizophila = assay: Antimicrobial activity against Kocuria rhizophila ATCC 9341 incubated for 24 hrs by microtiter broth dilution method; format: functional; conditions: ATCC 9341, 24 h; how it was run: as §1

Row | SMILES | MIC (Escherichia coli) | MIC (Staphylococcus aureus [1]) [µg/mL] | MIC [2] [µg/mL] | MIC (Bacillus subtilis) [µg/mL] | MIC (Staphylococcus aureus [3]) [µg/mL] | MIC (Staphylococcus aureus [4]) [µg/mL] | MIC (Staphylococcus aureus [5]) [µg/mL] | MIC (Staphylococcus aureus [6]) [µg/mL] | MIC (Klebsiella pneumoniae) | MIC (Staphylococcus aureus [7]) [µg/mL] | MIC (Staphylococcus aureus [8]) [µg/mL] | MIC (Salmonella typhimurium) | MIC (Staphylococcus aureus [9]) [µg/mL] | MIC (Staphylococcus aureus [10]) [µg/mL] | MIC (Kocuria rhizophila) [µg/mL]
1 | COc1ccc(C=C2OC(=O)C=C2c2ccc(O)c(Br)c2)cc1 | inactive | > 32 | 25 (≈ 67 µM) | 50 (≈ 134 µM) | > 32 | > 50 | > 32 | > 32 | inactive | > 32 | > 32 | inactive | > 32 | > 32 | 3.1 (≈ 8.31 µM)
2 | O=C1C=C(c2cc(Br)c(O)c(Br)c2)/C(=C/c2cc(Br)c(O)c(Br)c2)O1 [RUBROLIDE A] | inactive | 4 (≈ 6.71 µM) | 1.6 (≈ 2.69 µM) | 1.6 (≈ 2.69 µM) | 4 (≈ 6.71 µM) | 3.1 (≈ 5.2 µM) | 4 (≈ 6.71 µM) | 8 (≈ 13.4 µM) | inactive | 8 (≈ 13.4 µM) | 8 (≈ 13.4 µM) | inactive | 8 (≈ 13.4 µM) | 8 (≈ 13.4 µM) | 1.6 (≈ 2.69 µM)
3 | CCCCCCCCCC(=O)N[C@@H](Cc1c[nH]c2ccccc12)C(=O)N[C@H](CC(N)=O)C(=O)N[C@@H](CC(=O)O)C(=O)N[C@@H]1C(=O)NCC(=O)N[C@@H](CCCN)C(=O)N[C@@H](CC(=O)O)C(=O)N[C@H](C)C(=O)N[C@@H](CC(=O)O)C(=O)NCC(=O)N[C@H](CO)C(=O)N[C@@H]([C@H](C)CC(=O)O)C(=O)N[C@@H](CC(=O)c2ccccc2N)C(=O)O[C@@H]1C | – | 4 (≈ 2.47 µM) | – | – | 16 (≈ 9.87 µM) | – | 2 (≈ 1.23 µM) | > 32 | – | > 32 | 16 (≈ 9.87 µM) | – | > 32 | > 32 | –
4 | O=C1O/C(=C\c2cc(Br)c(O)c(Br)c2)C(c2ccc(O)c(Br)c2)=C1C(=O)c1cc(Br)c(O)c(Br)c1 [CADIOLIDE E] | inactive | 2 (≈ 2.52 µM) | 6.3 (≈ 7.93 µM) | 3.1 (≈ 3.9 µM) | 2 (≈ 2.52 µM) | 3.1 (≈ 3.9 µM) | 4 (≈ 5.03 µM) | 1 (≈ 1.26 µM) | inactive | 0.5 (≈ 0.629 µM) | 0.25 (≈ 0.315 µM) | inactive | 1 (≈ 1.26 µM) | 2 (≈ 2.52 µM) | 0.2 (≈ 0.252 µM)
5 | CN[C@H](CC(C)C)C(=O)N[C@H]1C(=O)N[C@@H](CC(N)=O)C(=O)N[C@H]2C(=O)N[C@H]3C(=O)N[C@H](C(=O)N[C@H](C(=O)O)c4cc(O)cc(O)c4-c4cc3ccc4O)[C@H](O)c3ccc(c(Cl)c3)Oc3cc2cc(c3O[C@@H]2O[C@H](CO)[C@@H](O)[C@H](O)[C@H]2O[C@H]2C[C@](C)(N)[C@H](O)[C@H](C)O2)Oc2ccc(cc2Cl)[C@H]1O [VANCOMYCIN] | – | 0.25 (≈ 0.173 µM) | – | – | – | – | < 0.13 | – | – | – | 0.25 (≈ 0.173 µM) | – | – | – | –
6 | COc1ccc(C=C2OC(=O)C=C2c2cc(Br)c(O)c(Br)c2)cc1 [RUBROLIDE P] | inactive | > 32 | 50 (≈ 111 µM) | 50 (≈ 111 µM) | > 32 | > 50 | > 32 | > 32 | inactive | > 32 | > 32 | inactive | > 32 | > 32 | 6.3 (≈ 13.9 µM)

— ChEMBL document CHEMBL2203068, “Antibacterial butenolides from the Korean tunicate Pseudodistoma antinboja” (2012)
